Reference: ChEMBL document CHEMBL1132320, “Evaluation of the desferrithiocin pharmacophore as a vector for hydroxamates” (1999)
“And” between values parts separate entries of the source, which are not always exact repeats. Equal entries are not always repeated.

Legend:
Type in all cases: functional
Rattus norvegicus [1] = experiment: Efficiency is defined as net iron excretion in rats at the dose of 150 umol/kg administered perorally.
Outline: (§1)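 Male Sprague–Dawley rats (~400 g) with bile-duct cannulas, under sodium pentobarbital (55 mg/kg ip) anesthesia, housed in metabolic cages with free water. Chelator is given as a single dose in 40% Cremophor RH-40/H2O (v/v). Bile is collected at 3-h intervals for 24 h and urine every 24 h. Iron is measured by flame atomic absorption. Efficiency = (treated minus control iron excretion)/theoretical output, as %; bile/urine split reported.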

Rattus norvegicus [2] = experiment: Efficiency is defined as net iron excretion in rats at the dose of 150 umol/kg administered subcutaneously.; outline: as §1
Monkey [3] = experiment: The efficiency was calculated by averaging the iron output for 4 days before the administration of the drug, subtracting these numbers from the 2-day iron clearance after the administration of the drug at the dose of 300 umol/kg administered perorally in monkeys.
Outline: (§2)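 Cebus apella monkeys iron-loaded with iv iron dextran (200–300 mg Fe/kg per slow 45–60 min infusion, to about 500 mg Fe/kg), rested ≥60 days. Chelator is given in 40% Cremophor RH-40/H2O (v/v). Feces and urine are collected from 4 days before to 5 days after dosing. Iron is measured by flame atomic absorption. Efficiency = (2-day post-drug iron minus 4-day baseline average)/theoretical output, as %.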

Monkey [4] = experiment: The efficiency was calculated by averaging the iron output for 4 days before the administration of the drug, subtracting these numbers from the 2-day iron clearance after the administration of the drug at the dose of 225 umol/kg administered perorally in monkeys.; outline: as §2
Monkey [5] = experiment: The efficiency was calculated by averaging the iron output for 4 days before the administration of the drug, subtracting these numbers from the 2-day iron clearance after the administration of the drug at the dose of 300 umol/kg administered subcutaneously in monkeys.; outline: as §2
Monkey [6] = experiment: The efficiency was calculated by averaging the iron output for 4 days before the administration of the drug, subtracting these numbers from the 2-day iron clearance after the administration of the drug at the dose of 150 umol/kg administered perorally in monkeys.; outline: as §2
Monkey [7] = experiment: The efficiency was calculated by averaging the iron output for 4 days before the administration of the drug, subtracting these numbers from the 2-day iron clearance after the administration of the drug at the dose of 150 umol/kg administered subcutaneously in monkeys.; outline: as §2

Structure (SMILES)	Efficiency (Rattus norvegicus [1])	Efficiency (Rattus norvegicus [2])	Efficiency (Monkey [3])	Efficiency (Monkey [4])	Efficiency (Monkey [5])	Efficiency (Monkey [6])	Efficiency (Monkey [7])
O=C(c1ccccc1O)N(O)CCOCCOCCN(O)C(=O)c1ccccc1O	<0.5%	0.8%					
O=C(C1CSC(c2ncccc2O)=N1)N(O)Cc1ccccc1 (stereo not given)	1%	1.4%	<0.5%				
CC(=O)N(O)CCCCCN(O)C(=O)[C@H]1CSC(c2ncccc2O)=N1	2.8%	8.5%		3.2% and 12.8%			
O=C(O)[C@H]1CSC(c2ncccc2O)=N1	2.4%	1.8%	8%		8.3%	4.8%	
O=C([C@H]1CSC(c2ncccc2O)=N1)N(O)CCOCCOCCN(O)C(=O)[C@H]1CSC(c2ncccc2O)=N1	4.6%	20.6%					
CN(O)C(=O)[C@H]1CSC(c2ncccc2O)=N1	3.1%	5.3%	13.2%			6.9%	11.7%
